In ChEMBL document CHEMBL5046223, “AZD5438-PROTAC: A selective CDK2 degrader that protects against cisplatin- and noise-induced hearing loss” (Eur J Med Chem, 2021):
Active and inactive are the calls of the source. The calls are words filed in the database; no cut-off is given here.

Key:
[1] = system: Protein cereblon/Cyclin-dependent kinase 2 (Mus musculus); test: Protac activity at CDK2/CRBN E3 ligase in mouse HEI-OC1 cells assessed as induction of CDK2 protein degradation at 100 nM measured after 24 hrs by Western blot analysis
Danio rerio [2] = species on record: Danio rerio; test: Protection of kainic acid-induced ototoxicity in 5 days post fertilization zebrafish assessed as protection neuromast hair cells at 5 to 100 nM measured after 24 hrs by fluorescence microscopy; conditions: dose 5-100 nM, time 5.0 day
Danio rerio [3] = species on record: Danio rerio; test: Protection of cisplatin-induced ototoxicity in 5 days post fertilization zebrafish assessed as protection neuromast hair cells at 0.001 to 1 nM measured after 24 hrs by fluorescence microscopy; type: functional, organism-based; conditions: dose upper 1.0 µM, time 5.0 day, in the assay text read “0.001 to 1 µM” for “0.001 to 1 nM”
How it was run: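 Zebrafish larvae at 4 dpf pre-exposed 24 h to 0.1 nM–1 μM in E3, then co-incubated 6 h with compound plus cisplatin 400 μM. After 1 h recovery, fish were fixed in 4% PFA and immunostained for otoferlin. Hair cells in otic, middle and opercular neuromasts were counted manually under a 40x fluorescence objective, 6–8 fish per experiment; mean ± SEM.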

[4] = target: von Hippel-Lindau disease tumor suppressor/CDK2 (Danio rerio) (UniProt Q7ZWB1+Q68EH9); test: PROTAC activity at CDK2/VHL E3 ligase in 5 days post fertilization zebrafish assessed as decrease in CDK2 abundance measured after 24 hrs by immunoblot analysis; conditions: dose 1.0 µM
How it was run: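 TuAB zebrafish larvae at 4 dpf, kept in E3 medium (pH 7.2) at 28.5°C, exposed 24 h to 0.1 nM–1 μM in E3 (controls 0.1% DMSO). Fish were collected before any ototoxin. Lysates were run at 20–30 μg protein per lane, probed with anti-CDK2 (1:500) against β-actin, and CDK2 bands quantified from three independent experiments.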

[5] = target: von Hippel-Lindau E3 ligase/Cyclin-dependent kinase 2 (Mus musculus); test: Protac activity at CDK2/VHL E3 ligase in mouse HEI-OC1 cells assessed as induction of CDK2 protein degradation measured after 24 hrs by Western blot analysis

Structure (SMILES)	Activity [1]	Activity (Danio rerio [2])	Activity (Danio rerio [3])	Activity [4]	DC50 [5] [nM]
O=C1CCC(N2C(=O)c3cccc(NCCOCCOCCOCCn4cc(CO[C@H]5CC[C@H](NC(=O)c6n[nH]cc6NC(=O)c6c(F)cccc6F)CC5)nn4)c3C2=O)C(=O)N1 (stereo partly specified)	inactive				
Cc1ncsc1-c1ccc(CNC(=O)[C@@H]2C[C@@H](O)CN2C(=O)[C@@H](NC(=O)COCCn2cc(CCCS(=O)(=O)c3ccc(Nc4nccc(-c5cnc(C)n5C(C)C)n4)cc3)nn2)C(C)(C)C)cc1		Active	Active	Active	100
Cc1ncc(-c2ccnc(Nc3ccc(S(=O)(=O)CCCc4cn(CCOCCOCCOCCNc5cccc6c5C(=O)N(C5CCC(=O)NC5=O)C6=O)nn4)cc3)n2)n1C(C)C (stereo unspecified)	inactive				
